HSF1 inh: HSF1 inhibition; activity change, negative = inhibition, % at 7.5 µM (by protocol); NIH3T3-HGL HSE-luciferase, MG132-induced, luminescence 8 h; hits give low values; hit rate 0.77% among 300,000;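 active means more than half of replicate wells show activity change below -50%, luminescence cut by over half; inconclusive means some wells, but at most half, below -50%; inactive means no replicate well below -50%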;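 further: luciferase reports HSF-1 transcriptional activity via heat shock element; 0% = median of DMSO wells and -100% = zero luminescence signal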
Jurkat NFkB inh: lowers PMA/ionomycin-induced NF-kB signal in Jurkat cells. PMA/ionomycin-induced NF-kB luciferase reporter, luminescence. inhibition, % at 4 µM. hit rate 0.53% among 330,000; in the data active means inhibition above about 50%
697 NFkB inh: inhibitors of the PMA/ionomycin-induced NF-kB reporter in 697 B cells | hit rate 0.33% among 330,000 | inhibition, % at 4 µM | AID 435022 | 697 B-cell NF-kB luciferase reporter, 16 h; in the data active means inhibition above about 35%
T cruzi inh: T. cruzi replication inhibition. T. cruzi beta-gal in NIH3T3, luminescence, 90 h. inhibition, % (test concentration not listed). hit rate 1.4% among 300,000. AID 1885;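 active means mean inhibition across valid replicates above about 55%, limit read from the data; inconclusive means mean below that limit but half or more replicates reach it; inactive means mean below it, under half of replicates reach it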;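 further: signal also drops with host cell toxicity which is not excluded here; 0% = plate median of DMSO wells and 100% = zero luminescence signal; higher percent means less beta-gal luminescence so fewer parasites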
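compound dosing = single 50 nL compound addition per well in DMSO | material = NIH/3T3 host cells with β-galactosidase reporter T. cruzi | input = 5,000 host fibroblasts per well | timing = ≥90 h infection period, 3 h prior cell attachment | read-out basis = percent inhibition of parasite-derived β-gal signal | detection = GalScreen β-gal luminescence, detergent lysis, 60 min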
HSF1 activator: increases HSF-1 driven luciferase reporter signal. AID 504408. NIH3T3-HGL HSF-1 luciferase reporter, MG132, 8 h; 100% = twice DMSO control signal. activation, % at 9 µM. hit rate 1.7% among 300,000;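 active means mean replicate activation of at least 50% with a set share of replicates each reaching 50%; inconclusive means only one of those two conditions met; inactive means mean below 50% and too few replicates reaching it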;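 further: 0% = median of the neutral control wells and 100% = twice that signal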
GPR7 antag: blocks human GPR7 receptor signaling | inhibition, % at 4.4 µM | hit rate 1.1% among 290,000 | GPR7-expressing cells, fluorescence antagonist assay | AID 1861 | P48145; in the data active means inhibition above about 16%, passing the limit was not always enough;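 further: cells stimulated with the agonist NPW; 0% = agonist with vehicle and 100% = vehicle without agonist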
Target sequence (P48145 whole entry, looked up): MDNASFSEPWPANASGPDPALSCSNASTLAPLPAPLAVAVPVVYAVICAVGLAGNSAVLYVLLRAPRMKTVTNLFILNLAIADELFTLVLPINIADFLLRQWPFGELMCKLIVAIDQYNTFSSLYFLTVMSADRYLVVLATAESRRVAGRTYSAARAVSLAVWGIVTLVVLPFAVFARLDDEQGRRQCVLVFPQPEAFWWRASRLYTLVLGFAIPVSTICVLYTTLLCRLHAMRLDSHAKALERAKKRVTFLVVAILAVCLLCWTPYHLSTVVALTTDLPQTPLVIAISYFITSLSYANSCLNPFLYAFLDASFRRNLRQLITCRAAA
An asterisk follows results filed as active; ? = inconclusive; nt = no result shown. In the library only some 4.8% were active in any assay of this set; here they are far more common.

SMILES	HSF1 inh	Jurkat NFkB inh	697 NFkB inh	T cruzi inh	HSF1 activator	GPR7 antag
Cc1cc(C(=O)NC2CCCN(Cc3ccc(Cl)cc3)C2)n(C)n1 (stereo not drawn)	-85.3*	21.3	6.7	15.9	-88.6	-17.1
Fc1cccc(-c2nnn3c2nc(Cl)c2ccccc23)c1	356.1	nt	nt	33.6	453.9*	2.5
CS(=O)(=O)c1nc(-c2cccs2)cc(C(F)(F)F)n1	-89.8*	47.8	-37.0	77.2*	-89.8	-4.8
C=CCC(=O)N1CCCC(CO)(Cc2ccc(F)cc2F)C1 (stereo not drawn)	5.7	-17.6	-42.3	6.0	24.6	-7.1
COc1cc(NC(=S)Nc2cccc(Cl)c2Cl)c(OC)cc1Cl	-5.2	-2.4	-21.5	28.0	-7.2	-11.4
CCCOc1ccc(C(=O)Nc2ccccc2[N+](=O)[O-])cc1	35.2	-79.1	-70.6	-0.5	59.0*	2.3
COc1ccccc1-c1noc(CCCC(=O)NC2CCCCC2)n1	-9.7	0.7	15.6	19.5	11.5	-10.4
CCCN1CCC(N(C)CCc2ccc(OC)c(OC)c2)CC1	-7.2	11.3	2.1	56.1*	5.2	-12.6
O=C(/C=C/c1ccc(F)cc1)NC(=S)Nc1ccccc1O	17.9	nt	nt	-15.7	26.2	-4.7
Cc1ccc(NS(=O)(=O)c2ccc3[nH]c(=O)[nH]c3c2)cc1	-3.8	19.0	-1.8	-13.8	-5.9	-4.2
O=C(CSc1nnc(-c2ccncc2)o1)Nc1ccccc1Cl	1.3	-36.0	-30.6	-11.6	6.5	-13.3
Cc1cc(C)c2[nH]c(=O)c(CN(Cc3ccco3)C(=S)NCC3CCCO3)cc2c1 (stereo not drawn)	41.1	4.5	19.0	-28.1	70.3*	-3.9
CCOC(=O)c1ccc(NC(=O)NS(=O)(=O)c2ccc(C)cc2)cc1	-58.0*	17.7	-2.0	-8.5	-65.2	-8.0
COc1ccc(NC(=S)NC(=O)C2CCC2)cc1	9.4	-22.7	-59.2	-16.4	12.9	12.3
O=C(NCc1ccco1)C1CCN(S(=O)(=O)c2cccc([N+](=O)[O-])c2)CC1	-79.8*	8.6	22.7	4.1	-83.6	-6.9
OC(COCC(F)(F)C(F)(F)C(F)(F)C(F)F)Cn1c2ccccc2c2ccccc21 (stereo not drawn)	7.7	-9.7	-2.7	59.2*	32.0	-0.5
CCc1cc(C=NC2CCCCC2)c(O)s1	-56.1*	-53.4	-52.3	1.8	-62.5	-2.1
Cc1ccsc1C(=O)NNC(=O)C1CC=CCC1C(=O)O (stereo not drawn)	0.3	-17.6	4.7	-8.5	24.7	-6.5
Cc1ccc(S(=O)(=O)NCCC(=O)NNC(=O)COc2ccccc2Cl)cc1C	nt	-6.3	-7.9	nt	nt	nt
CCOC(=O)C1CCN(Cc2cc(Cl)c3ccccc3c2O)CC1	78.1	7.8	-5.8	18.4	97.4*	16.2
CCCCN(C(=O)C(C)Oc1ccc(Br)cc1)c1c(N)n(CC(C)C)c(=O)[nH]c1=O (stereo not drawn)	nt	-9.2	-5.5	nt	nt	nt
COc1ccc(Cl)cc1C(=O)Nc1ccc2c(c1)OCCO2	31.3	-94.3	-114.4	4.7	42.2	-1.1
CCOc1ccc(S(=O)(=O)N2CCCC(C(=O)NCc3ccccc3)C2)cc1 (stereo not drawn)	-0.9	8.0	-10.9	-3.2	-1.5	-7.2
COCCN(C(=S)Nc1c(C)cc(C)cc1C)C(C)c1cccnc1 (stereo not drawn)	-7.9	-10.0	-7.7	27.8	-1.4	-10.3
CCN(CC)C(=O)C1c2ccccc2Oc2ccccc21	1.5	3.7	-5.0	-7.5	3.6	-0.9
SMILES	HSF1 inh	Jurkat NFkB inh	697 NFkB inh	T cruzi inh	HSF1 activator	GPR7 antag
NC(N)=N/N=C/c1ccc(OCc2ccccc2)cc1	6.6	27.5	-33.8	71.4*	3.7	-3.3
CCOC(=O)C1CCN(c2c(Nc3ccc4c(c3)OCCO4)c(=O)c2=O)CC1	-53.6*	18.5	-25.8	-0.2	-57.6	-6.9
CC(Cc1ccccc1)C(=O)Nc1ccccc1 (stereo not drawn)	-64.7*	-10.8	-6.1	-5.3	-71.4	-8.4
O=C(NC(=S)N1CCN(c2c(Cl)cccc2[N+](=O)[O-])CC1)c1cccs1	-94.9*	-5.7	-15.5	17.7	-94.5	-7.9
Cc1nc2c(C(=O)NCc3ccco3)cnn2c(C)c1Cc1ccc(F)cc1Cl	23.2	7.7	-6.1	73.9*	?	3.0
Cc1ccccc1Cc1c(C)nc2c(C(=O)NCc3ccc4c(c3)OCO4)cnn2c1C	-2.9	10.1	22.3	29.2	1.5	6.3
COc1cc(CN2CCCC(CO)(Cc3cccc(Cl)c3)C2)cc2c1OCO2 (stereo not drawn)	0.8	-12.5	24.3	55.5*	3.6	0.9
CCOC(=O)c1c(NC(=O)CSc2ncnc3ccccc23)sc(C(C)=O)c1C	35.2	21.8	-31.0	-2.6	78.2*	-2.0
COc1cccc(CNc2ccc(S(N)(=O)=O)cc2)c1OC	-56.5*	3.4	12.5	-9.1	-66.9	-13.3
CC(C)(C)c1ccc(C(=O)NCC(=O)N2CCCCCC2)cc1	-1.9	-5.2	6.3	10.2	7.4	5.7
Clc1ccc(/C=N/Nc2nnc(-c3ncc[nH]3)c3ccccc23)cc1	15.4	-45.3	-6.2	27.4	15.8	-5.7
CC(C)CN(C(=O)c1cccs1)C1CCS(=O)(=O)C1 (stereo not drawn)	19.1	-0.6	-2.3	0.1	62.3*	nt
Cc1ccc2c(c1)NC(=O)c1cc([N+](=O)[O-])ccc1O2	-7.2	-3.9	-6.7	-9.8	-1.7	-7.8
COc1ccc(C(=O)C(CCC(CNC(C)(C)C)C(=O)c2ccc(OC)cc2)CNC(C)(C)C)cc1 (stereo not drawn)	14.5	nt	nt	21.1	34.7	79.3*
Cc1ccc(S(=O)(=O)c2ccccc2)cc1S	0.5	-12.1	-13.9	62.3*	-3.8	4.8
O=C(COc1cc2oc(=O)c3c(c2cc1Cl)CCC3)N1C[C@H]2C[C@@H](C1)c1cccc(=O)n1C2	1.4	4.5	12.8	3.0	-10.7	-7.0
COCCNC(=S)N1CCN(C/C=C/c2ccccc2)CC1	0.5	1.2	11.9	1.4	6.7	-12.6
CCOC(=O)c1sc2nc(CSc3ccccc3)nc(N3CCC(C(N)=O)CC3)c2c1C	11.5	10.6	10.7	59.2*	39.0	-3.3
COCCN(CC(=O)Nc1cccc(C)c1C)C(=O)Cc1ccsc1	nt	12.2	11.0	nt	nt	nt
Cc1ccc(-n2cc(CN3CCN(Cc4nccn4C)CC3)c(-c3cccc(C)c3)n2)cc1	27.7	2.0	0.3	41.5	51.2*	3.4
CCn1c(-c2ccsc2)nc2c1c(=O)[nH]c(=O)n2Cc1ccccc1	22.4	-4.7	-0.9	9.9	55.7*	-10.8

Source: PubChem BioAssay
